Most compounds without a hit are left out; they make up all but 5.5% or so of the library.
PostGolgi yeast = phenotypic screen on post-Golgi transport, primary screen | post-Golgi transport phenotypic cell assay | inhibition, % at 10 µM | 0.9% of 98,000 active | AID 739, 2007;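 note: yeast cells grown in 1536-well plates; yeast grown about 18 h at 30C before absorbance read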
PostGolgi ctrl = growth inhibition of yeast control strain, primary screen, counter-screen for post-Golgi transport modulator project. efflux-deficient yeast background strain, growth absorbance A615, 16 h. inhibition, % at 10 µM. 5% of 98,000 active
E coli WT exp = growth inhibitors of wild-type E. coli, primary screen, strain BW25113, expanded library, OD600; OD600 absorbance; growth inhibition, % at 100 µM; 0.15% of 98,000 active; AID 710, 2007;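 active = growth inhibition above about 50% at one test dose, limit read from the data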;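 note: growth measured after 20 h incubation at 37 °C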
PLAP act = PLAP enzyme activators, biochemical, luminescence, HTS; 1.2% of 96,000 active; activation fold at 20 µM; AID 696, 2007; Alkaline phosphatase, placental type (Homo sapiens), P05187; purified PLAP enzyme, luminescent substrate read-out; stronger effect = higher value; in the data active = activation fold above about 2
Target sequence (P05187 whole entry, looked up): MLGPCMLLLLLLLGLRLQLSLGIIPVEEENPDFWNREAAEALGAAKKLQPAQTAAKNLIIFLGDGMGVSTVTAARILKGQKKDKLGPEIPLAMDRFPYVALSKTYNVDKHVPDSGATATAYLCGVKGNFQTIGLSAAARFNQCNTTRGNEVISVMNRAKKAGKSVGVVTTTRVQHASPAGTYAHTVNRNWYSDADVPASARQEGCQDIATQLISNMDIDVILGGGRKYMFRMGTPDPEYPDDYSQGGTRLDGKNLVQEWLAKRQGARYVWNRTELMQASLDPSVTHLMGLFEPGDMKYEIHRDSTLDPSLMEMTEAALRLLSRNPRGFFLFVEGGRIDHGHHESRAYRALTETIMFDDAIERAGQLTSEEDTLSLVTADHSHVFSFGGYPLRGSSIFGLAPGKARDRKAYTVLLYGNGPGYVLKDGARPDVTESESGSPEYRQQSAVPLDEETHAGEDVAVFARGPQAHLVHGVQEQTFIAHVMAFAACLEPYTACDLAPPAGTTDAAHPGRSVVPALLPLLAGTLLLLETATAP
HePTP inh = inhibitors of human HePTP phosphatase, primary screen, biochemical, absorbance, leukemia target; Tyrosine-protein phosphatase non-receptor type 7 (Homo sapiens), P35236; recombinant HePTP phosphatase activity, OD absorbance; inhibition, % at 20 µM; 0.64% of 110,000 active; AID 521, 2006; in the data active = inhibition above about 50%;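 note: plate controls were vehicle for no effect and reference inhibitor for full effect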
Ecoli tolC = growth inhibitors of E. coli tolC mutant, primary screen, strain BW25113 ΔtolC::kan, 384-well; AID 573, 2007; OD615; growth inhibition, % at 10 µM (by protocol); 2.2% of 65,000 active;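 active = growth inhibition at or above a cutoff equal to the mean over every tested compound plus 3 SD, cut at about 60% in these data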;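 note: growth measured after 20 h incubation at 37 °C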
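Material: E. coli BW25113 ΔtolC::kan, tolC deletion mutant strain. Measure: percent growth inhibition. Schedule: 37 °C, 20 h exposure. Doses: single-point testing at 10 µM. Signal: A615 absorbance measurement. Buffer or medium: kanamycin-containing LB broth (50 µg/mL).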
* marks the source's active call; other numbers are inactive results. Cut-off read from the data, not from the text of the source, unless noted: active = inhibition above about 30%; inactive = the rest.

Results for CCCCn1c(=O)n(Cc2cccc(F)c2)c(=O)c2c1ncn2Cc1ccco1 ?
PostGolgi yeast: -10; PostGolgi ctrl: 39*; E coli WT exp: -6; PLAP act: 1; HePTP inh: 1; Ecoli tolC: 65*

What do the screens show for `CCOP(=O)(c1ccccc1)c1nc(-c2ccc(F)cc2)oc1N1CCCCC1` (stereo unspecified)?
PostGolgi yeast: -2; PostGolgi ctrl: 32*; E coli WT exp: -2; PLAP act: 1.6; HePTP inh: 11; Ecoli tolC: 16

How did Cc1ccccc1CSc1nc2n(n1)C(c1cccs1)C1=C(CCCC1=O)N2 (stereo unspecified) do in these assays?
PostGolgi yeast: -15; PostGolgi ctrl: 9; E coli WT exp: -12; PLAP act: 1.1; HePTP inh: 10; Ecoli tolC: 100*

How did COc1ccc(Cl)cc1NC(=O)C(C)N1CCN(C/C=C/c2ccccc2)CC1 (stereo unspecified) do in these assays?
PostGolgi yeast: 65*; PostGolgi ctrl: 19; E coli WT exp: -8; PLAP act: 6

What do the screens show for `Cc1cc(=O)[nH]c(N2CCN(Cc3ccccc3)CC2)n1`?
PostGolgi yeast: 1; PostGolgi ctrl: 1; E coli WT exp: 2; PLAP act: 1; HePTP inh: 4; Ecoli tolC: -3

Results for O=C(OCCN1CCOCC1)c1ccc(F)cc1 ?
HePTP inh: -9

What do the screens show for `CCOC(=O)C(NC(C)=O)(Nc1ccc(S(=O)(=O)Nc2onc(C)c2C)cc1)C(F)(F)F` (stereo unspecified)?
PostGolgi yeast: 35*; PostGolgi ctrl: -4; E coli WT exp: 2; PLAP act: 1; HePTP inh: 5; Ecoli tolC: -23

Results for Cc1cc(C)c2[nH]c(=O)c(C(c3nnnn3CC3CCCO3)N3CCCC(C)C3)cc2c1 (stereo unspecified) ?
PostGolgi yeast: 2; PostGolgi ctrl: 8; E coli WT exp: -4; PLAP act: 1.5; HePTP inh: -3; Ecoli tolC: 62*

Results for O=C(N/N=C(/C=N/O)c1ccccc1)c1cccc(Br)c1 ?
HePTP inh: 9

How did CCc1ccc(-c2cc(C(=O)N3N=C(C(F)F)CC3(O)C(F)F)c3ccccc3n2)cc1 (stereo unspecified) do in these assays?
PostGolgi yeast: 2; PostGolgi ctrl: 37*; E coli WT exp: -7; PLAP act: 1.3

Results for CN(c1ccccc1)S(=O)(=O)c1ccc(C(=O)Nc2nnc(-c3ccc(F)cc3)o2)cc1 ?
PostGolgi yeast: 9; PostGolgi ctrl: 5; E coli WT exp: -8; PLAP act: 1.3; HePTP inh: -4; Ecoli tolC: 100*

How did Cc1[nH]n(-c2ccc([N+](=O)[O-])cc2)c(=O)c1C=NC1CCCCC1 do in these assays?
HePTP inh: 10

Results for COc1ccc(-c2noc(CCCc3ccccc3)n2)cc1OC ?
PostGolgi yeast: -7; PostGolgi ctrl: 9; E coli WT exp: -3; PLAP act: 1.2; HePTP inh: -4; Ecoli tolC: 62*

Results for CN(C1CCCCC1)S(=O)(=O)c1ccc(NC(=O)CCC(=O)O)cc1 ?
PostGolgi yeast: -1; PostGolgi ctrl: 7; E coli WT exp: -5; HePTP inh: 3; Ecoli tolC: -8

Results for COc1cccc(/C=N/Nc2nc(-c3ccc(C)cc3)nc3ccccc23)c1O ?
HePTP inh: 8

What do the screens show for `O=S1(=O)Nc2c(ccc3cccnc23)-c2ccccc21`?
PostGolgi yeast: 85*; PostGolgi ctrl: 72*; E coli WT exp: 80*; PLAP act: 1.9; HePTP inh: 1; Ecoli tolC: 100*

What do the screens show for `CCN(CC)CCCNS(=O)(=O)c1ccc(Cl)cc1`?
HePTP inh: 0

Results for C=CCn1c(SCC(=O)Nc2ccc3c(c2)CCC3)nnc1-c1cccs1 ?
PostGolgi yeast: -5; PostGolgi ctrl: 11; E coli WT exp: 2; PLAP act: 1.7; HePTP inh: 6; Ecoli tolC: 77*

Results for COc1cccc(/C=N/Nc2nc(Nc3ccccc3)nc(-n3nc(C)cc3C)n2)c1O ?
PostGolgi yeast: 0; PostGolgi ctrl: 58*; E coli WT exp: -9; PLAP act: 2.3*

Screening results deposited in PubChem BioAssay by several laboratories.
